# Source: PubChem
# Only a selection was taken, and hits are over-represented in it overall.
# Biofilm kill mix: clotrimazole potentiators killing C. albicans biofilm, primary screen, 4-compound mixtures; C. albicans biofilm persisters + clotrimazole, fluorescence viability; primary screen in compound mixtures of four per well; inhibition, % at 7.6 µM; AID 1242, 2008; 120,000 tested, 0.02% active;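 active means inhibition above 30.3% in the primary screen of four-compound pools, then above 30% when the compound was retested; inconclusive means passed the primary limit but could not be retested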;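 further: compounds exposed to preformed 24 h biofilms for 48 h; 0% = untreated biofilm control and 100% = clotrimazole plus chlorhexidine kill blank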
#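 Test system: C. albicans CAF4-2 wild-type biofilms; buffer or medium: RPMI/MOPS medium, pH 7.0; schedule: 24 h biofilm formation, then 48 h compound exposure, 37 °C; detection: Alamar Blue fluorescence; measure: percent inhibition of biofilm viability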
# ROMK primary: ROMK potassium channel modulators, primary screen, cell-based, thallium flux, MLSMR library; B-score at 10 µM; ATP-sensitive inward rectifier potassium channel 1 (Homo sapiens), P48048; 130,000 tested, 2% active; Tet-inducible ROMK, thallium flux fluorescence; actives lie on both sides;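 active means signal ratio slope over the read window, or its plate-corrected B-score, at least 3 SD from the plate mean, either direction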;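 further: B-score of the F/F0 ratio slope over 7 to 12 s after thallium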
# Target sequence (P48048 whole entry, looked up): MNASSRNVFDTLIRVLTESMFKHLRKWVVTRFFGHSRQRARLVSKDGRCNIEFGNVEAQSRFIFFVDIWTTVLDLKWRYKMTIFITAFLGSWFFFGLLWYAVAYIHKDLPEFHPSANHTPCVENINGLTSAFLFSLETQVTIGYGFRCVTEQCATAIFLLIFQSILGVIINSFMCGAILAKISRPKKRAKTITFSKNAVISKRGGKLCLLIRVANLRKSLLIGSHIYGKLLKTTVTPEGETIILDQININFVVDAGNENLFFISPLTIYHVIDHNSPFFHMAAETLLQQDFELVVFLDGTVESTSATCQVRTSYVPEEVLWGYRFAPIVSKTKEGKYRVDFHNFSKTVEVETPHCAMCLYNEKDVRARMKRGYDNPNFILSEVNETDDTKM
# ROMK hit retest: ROMK channel modulator hit retest, confirmation, cell-based, thallium flux, duplicate, resupplied hits. shares compounds with ROMK primary. fluorescence ratio; stronger effect = lower value. normalized thallium flux (F/F0 slope) at 10 µM. 3,000 tested, 54% active. AID 1917, 2009;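 active means Flux at 10 µM at least 3 SD below or above vehicle control mean in one or both replicates; inconclusive means no clear call, values can overlap the other calls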
# An asterisk follows results filed as active; ? = inconclusive; . = not tested or not shown.
SMILES,Biofilm kill mix,ROMK primary,ROMK hit retest
COc1ccc(S(=O)(=O)NC(C)C)cc1C(=O)N1CCOCC1,14,0.046,.
CCn1c(=O)c(=O)[nH]c2cc(C(=O)NC3CCCc4ccccc43)ccc21 (configuration not stated),.,3.2*,0.083
O=C(Nc1cccc(Cl)c1)N1CCN(C/C=C/c2ccccc2)CC1,.,-3.6*,?
O=C(Nc1nc(-c2cccs2)c(C(=O)C(F)(F)F)s1)c1ccco1,10,0.62,.
COc1ccc(C(=O)CSc2[nH]c(=O)cc(C(F)(F)F)c2C#N)cc1,22,.,0.068*
NC(=O)C1CCN(c2ncnc3c2c(-c2ccccc2)cn3-c2ccccc2)CC1,.,.,0.063*
COc1ccc(C(=O)NCC(=O)OCC(=O)Nc2cc([N+](=O)[O-])ccc2F)cc1,6,0.59,.
Cc1ccc2nsnc2c1NC(=O)CCl,7,-13*,0.079
O=C(NCc1cccnc1)/C(=C\c1ccc(-c2ccc(Br)cc2)o1)S(=O)(=O)c1ccccc1,6,.,.
Cc1nn(CC(=O)c2ccc(Cl)cc2Cl)c(C)[n+]1N,15,.,.
Nc1[nH]n(-c2ccccc2)c(=O)c1N=Nc1ccc2c(c1)OCO2,1,.,0.086
Cc1ccc2nsnc2c1NC(=O)Cc1ccc(Cl)cc1,5,.,.
COc1cc(C(=O)OCC(=O)NC(=O)C2CCCCC2)ccc1OC(F)F,8,0.48,.
CC1COC(Cn2c3ccccc3c3ccccc32)O1 (configuration not stated),2,.,.
C/C(=N/NC(=O)c1cccc(N2CCCC2=O)c1)c1ccncc1,17,0.45,.
COCc1cc(=O)[nH]c(/N=C(\N)Nc2cccc(Cl)c2)n1,2,1.8,.
CCN1/C(=C/c2ccc3cc(C)ccc3[n+]2CC)Sc2ccccc21,14,.,.
NC(=O)CC(NC(=O)Cc1cccc2ccccc12)c1ccc(N2CCN(c3ccc(F)cc3)CC2)c([N+](=O)[O-])c1 (configuration not stated),10,.,.
COc1ccc(C2(c3ccc(OC(C)=O)cc3OC(C)=O)CC(c3ccccc3)NC(=S)N2)cc1 (configuration not stated),17,-0.19,.
CN(C)S(=O)(=O)c1ccc(-c2csc(N/N=C/c3ccc(O)cc3)n2)cc1,16,.,.
COc1ccccc1C1(CCNS(=O)(=O)c2ccc(C)cc2)CCOC(C(C)C)C1 (configuration not stated),16,.,.
Cc1cccc(COCC(Cc2ccccc2)N2CCN(C(=O)c3cccc(C)c3)CCC2=O)c1 (configuration not stated),13,-2.3,.
Cc1nn(C(=O)c2nn(C)cc2[N+](=O)[O-])c(C)c1Br,7,0.1,.
CC(=O)Nc1ccc(NC(=O)CSc2nnc(C)c(=O)[nH]2)cc1,7,0.55,.
Nc1c(C=C2C=CC(=O)C=C2)c(=O)nc2snc(SCc3ccccc3)n12,11,.,?
SMILES,Biofilm kill mix,ROMK primary,ROMK hit retest
Clc1nc(Cl)nc(-c2cn(-c3ccccc3)c3ccccc23)n1,17,.,.
COc1ccc(N2CCN(C3CC(=O)N(Cc4ccccc4)C3=O)CC2)cc1 (configuration not stated),12,0.02,.
COc1cccc(/C=C/C(=O)c2c(O)cc(C)oc2=O)c1O,.,-5.9*,0.057*
Cc1ccc(N=Cc2cc(Br)cc(Cl)c2O)cc1,0,3.4*,0.1*
O=c1[nH]c(SCc2nc3c(cnn3-c3ccccc3)c(=O)[nH]2)nc2ccccc12,.,-0.42,.
C=CCNC(=O)O/N=C/c1csc([N+](=O)[O-])c1,16,.,.
CC(C)OC(=O)c1cccc(NC(=O)CSc2nnc(N)s2)c1,18,.,.
CCN1CCN(c2c(/C=C3\SC(=S)N(Cc4ccco4)C3=O)c(C)c(C#N)c(=O)n2C)CC1,20,.,0.048*
CCOC(=O)C1CCCN(c2nc3ccccc3nc2C(C#N)C(=O)OCCOC)C1 (configuration not stated),.,-1.7,.
COc1ccc(C2CC(c3c(-c4ccccc4)c4cc(Cl)ccc4[nH]c3=O)=NN2S(C)(=O)=O)cc1 (configuration not stated),.,-0.37,.
O=C(CSc1nc2ccccc2o1)N1CCN(S(=O)(=O)c2ccc3ccccc3c2)CC1,13,-3.6*,0.076
CCN(c1ccccc1)S(=O)(=O)c1ccc(N)c(OC)c1,.,3.5*,0.081
COc1ccc(N2CCN(C(=S)NC(C)c3ccccc3)CC2)cc1 (configuration not stated),14,0.55,.
O=C(C[n+]1ccc(/C=N/O)cc1)N(Cc1ccccc1)Cc1ccccc1,17,-1.9,.
O=C(COc1ccc(Cl)cc1)NCc1cn2cc(Cl)ccc2n1,22,-0.6,.
COc1cccc(C2CC(C(F)(F)F)n3ncc(C(=O)Nc4c(C)n(C)n(-c5ccccc5)c4=O)c3N2)c1 (configuration not stated),4,.,.
Cc1nc(N2CCCCC2)c(C#N)c(C)c1[N+](=O)[O-],2,-0.76,.
CCNc1nc(OC)nc(N2CCC(Cc3ccccc3)CC2)n1,22,.,.
O=C(NC(=S)Nc1cccc(NC(=O)c2ccc(Cl)cc2Cl)c1)c1cccs1,9,.,.
Cc1cc(N2CCCCC2)nc(NCc2ccccc2)n1,.,.,0.065*
Cc1ccc(CNc2nc(N)c([N+](=O)[O-])c(NCCO)n2)cc1,13,.,.
COC(=O)C1=C(N)OC2=C(C(=O)CC(C)(C)C2)C1c1ccccc1OCC#N (configuration not stated),13,-0.081,.
CCc1ccccc1NS(=O)(=O)c1ccc(SC)cc1,.,-1.6*,0.065*
O=C(NNC(=O)c1cc2cc(OC(F)(F)F)ccc2[nH]1)c1cccc(C(F)(F)F)c1,24,.,.
Cc1c(C(=O)O)oc2ccc(S(=O)(=O)NCc3ccc4c(c3)OCO4)cc12,.,.,0.075
SMILES,Biofilm kill mix,ROMK primary,ROMK hit retest
Nc1nc(NCc2ccc(Cl)cc2)nc(NCCO)c1[N+](=O)[O-],6,.,0.071
CNc1cc(C)nc(-n2nc(C)cc2C)n1,.,-0.31,.
CCCN(CCC)S(=O)(=O)c1ccc(NC(=O)COc2ccccc2)cc1,.,0.042,.
CC/C(C)=N/Nc1nc2c(c(=O)[nH]c(=O)n2C)n1CCc1ccccc1,37,.,.
O=C(Nc1ccc(Cl)cc1)NN1CC(=O)N(c2cccc(C(F)(F)F)c2)CC1=O,24,-0.71,.
CCSc1nc(C)nc2sc(C)c(C)c12,33,.,.
O=C(c1ccncc1)c1ccc(N2CCN(C3CC(=O)N(Cc4ccccc4)C3=O)CC2)cc1 (configuration not stated),.,-4*,?
CCNc1nc(NCC)n2c(SCC(=O)Nc3ccccc3[N+](=O)[O-])nnc2n1,4,-0.0057,.
CCC(CC)NC(=O)c1cc([N+](=O)[O-])ccc1N1CCOCC1,12,.,.
O=C(CCc1ccccc1)N1CCN(c2ccc([N+](=O)[O-])cc2)CC1,2,-3.6*,0.063*
